According to publication PMC5458759 (Genes & Development, 2017):

Assays:
ERL1^LRR [1] = assay: Biochemical assay of EPFL8 interaction; type: binding, Arabidopsis; conditions: Supplemental Fig. S11
ER^LRR [2] = assay: Gel filtration assay with ER^LRR; type: binding, Arabidopsis; conditions: 10 mM Bis-Tris pH 6.0, 100 mM NaCl; incubated 30 min at 4°C
Method in brief: (§1)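 LRR ectodomains were expressed in High Five insect cells by baculovirus at 22°C; for complexes, the ERf and TMM viruses were added together. Protein was purified from the supernatant by Ni-NTA and then size exclusion. Receptor and EPF-family peptide were mixed, held 30 min at 4°C, then run on Superdex 200 in 10 mM Bis-Tris pH 6.0, 100 mM NaCl. Fractions were analysed by SDS-PAGE with Coomassie staining.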

ERL1^LRR [3] = assay: Gel filtration assay with ERL1^LRR; type: binding, Arabidopsis; conditions: 10 mM Bis-Tris pH 6.0, 100 mM NaCl; incubated 30 min at 4°C
Method in brief: as §1

ERL1^LRR [4] = assay: Pull-down assay with 6xHis-tagged ERL1^LRR; type: binding, Arabidopsis; conditions: Ni resin, SDS-PAGE, Coomassie blue; without TMM^LRR
Method in brief: (§2)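 Purified C-terminal 6xHis-tagged receptor LRR, from High Five cells, was mixed with excess EPF-family peptide and Ni resin for 30 min on ice. The resin was washed four times in 25 mM Tris pH 8.0, 250 mM NaCl, 15 mM imidazole, then heated 5 min at 100°C in SDS loading buffer. Bound protein was detected by SDS-PAGE with Coomassie staining.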

ERL2^LRR [5] = assay: Pull-down assay with 6xHis-tagged ERL2^LRR; type: binding, Arabidopsis; conditions: Ni resin, SDS-PAGE, Coomassie blue; without TMM^LRR
Method in brief: as §2

ER^LRR [6] = assay: Pull-down assay with 6xHis-tagged ER^LRR; type: binding, Arabidopsis; conditions: Ni resin, SDS-PAGE, Coomassie blue; without TMM^LRR
Method in brief: as §2

ERL2^LRR [7] = assay: Gel filtration assay with ERL2^LRR; type: binding, Arabidopsis; conditions: 10 mM Bis-Tris pH 6.0, 100 mM NaCl; incubated 30 min at 4°C
Method in brief: as §1

ERL1^LRR–TMM^LRR complex [8] = assay: Gel filtration assay with ERL1^LRR–TMM^LRR complex; type: binding, Arabidopsis; conditions: 10 mM Bis-Tris pH 6.0, 100 mM NaCl; incubated 30 min at 4°C
Method in brief: as §1

ERL1^LRR–TMM^LRR complex [9] = assay: Ligand competition assay, ERL1^LRR–TMM^LRR; type: binding, Arabidopsis; conditions: 10 µM EPF2-6xHis or EPF1-6xHis, increasing concentrations of EPFL9, 1 h at 4°C
Method in brief: (§3)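 The ERf–TMM LRR complex was coexpressed in High Five cells and purified by Ni-NTA and gel filtration. It was incubated with 10 µM His-tagged EPF peptide, with or without varying concentrations of competing peptide, for 1 h at 4°C with gentle agitation. The mixture was then passed over Ni beads and washed four times. Eluate was boiled 5 min at 100°C in SDS loading buffer and read by SDS-PAGE with Coomassie staining.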

ER^LRR–TMM^LRR complex [10] = assay: Ligand competition assay, ER^LRR–TMM^LRR; type: binding, Arabidopsis; conditions: 10 µM EPF2-6xHis or EPF1-6xHis, increasing concentrations of EPFL9, 1 h at 4°C
Method in brief: as §3

ER^LRR–TMM^LRR complex [11] = target: T1, ER^LRR–TMM^LRR complex (Arabidopsis thaliana, UniProt Q42371;Q9SSD1); assay: pull-down
T1 sequence 1: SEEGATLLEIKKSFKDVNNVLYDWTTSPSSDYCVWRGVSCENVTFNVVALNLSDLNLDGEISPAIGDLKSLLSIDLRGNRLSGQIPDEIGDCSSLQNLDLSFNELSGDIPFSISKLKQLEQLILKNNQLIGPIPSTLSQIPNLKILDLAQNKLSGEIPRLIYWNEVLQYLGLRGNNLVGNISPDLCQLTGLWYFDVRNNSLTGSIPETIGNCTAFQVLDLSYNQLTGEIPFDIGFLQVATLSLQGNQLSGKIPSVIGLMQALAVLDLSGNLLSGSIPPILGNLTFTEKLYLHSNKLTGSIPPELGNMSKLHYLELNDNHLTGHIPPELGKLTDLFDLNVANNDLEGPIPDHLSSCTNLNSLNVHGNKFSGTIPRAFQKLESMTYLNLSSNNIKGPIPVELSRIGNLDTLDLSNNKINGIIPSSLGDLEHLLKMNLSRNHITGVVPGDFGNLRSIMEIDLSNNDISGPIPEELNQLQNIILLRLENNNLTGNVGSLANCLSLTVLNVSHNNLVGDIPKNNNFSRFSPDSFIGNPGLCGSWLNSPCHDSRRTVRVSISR
T1 sequence 2: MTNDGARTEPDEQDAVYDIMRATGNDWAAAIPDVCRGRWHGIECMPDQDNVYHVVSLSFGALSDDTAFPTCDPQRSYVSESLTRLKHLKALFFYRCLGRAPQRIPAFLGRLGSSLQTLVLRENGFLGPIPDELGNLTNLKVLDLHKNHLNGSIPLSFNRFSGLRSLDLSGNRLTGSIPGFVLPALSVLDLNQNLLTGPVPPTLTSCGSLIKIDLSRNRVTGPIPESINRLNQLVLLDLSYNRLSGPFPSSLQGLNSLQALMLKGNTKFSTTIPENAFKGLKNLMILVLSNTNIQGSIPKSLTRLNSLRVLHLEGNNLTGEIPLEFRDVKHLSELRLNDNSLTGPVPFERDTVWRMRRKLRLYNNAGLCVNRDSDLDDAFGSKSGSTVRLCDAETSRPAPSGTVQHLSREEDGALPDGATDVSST

ERL1^LRR–TMM^LRR complex [12] = target: T2, ERL1^LRR–TMM^LRR complex (Arabidopsis thaliana, UniProt C0LGW6;Q9SSD1); assay: ITC
T2 sequence 1: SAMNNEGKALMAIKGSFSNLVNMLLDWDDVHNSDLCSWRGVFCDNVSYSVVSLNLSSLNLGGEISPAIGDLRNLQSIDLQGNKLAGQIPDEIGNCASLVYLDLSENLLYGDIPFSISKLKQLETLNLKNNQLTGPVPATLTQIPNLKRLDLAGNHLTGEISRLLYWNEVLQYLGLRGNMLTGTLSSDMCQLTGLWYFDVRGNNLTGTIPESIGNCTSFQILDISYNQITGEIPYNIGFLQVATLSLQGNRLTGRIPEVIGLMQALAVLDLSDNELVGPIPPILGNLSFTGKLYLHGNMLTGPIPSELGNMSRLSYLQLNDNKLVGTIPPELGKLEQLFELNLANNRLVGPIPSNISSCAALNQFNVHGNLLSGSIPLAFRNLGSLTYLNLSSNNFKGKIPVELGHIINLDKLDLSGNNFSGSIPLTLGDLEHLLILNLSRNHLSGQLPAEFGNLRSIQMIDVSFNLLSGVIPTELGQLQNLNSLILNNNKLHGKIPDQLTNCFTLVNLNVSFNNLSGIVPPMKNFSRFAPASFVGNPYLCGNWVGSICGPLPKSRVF
T2 sequence 2: T1 sequence 2

[13] = target: T3, ERL1^LRR, extracellular LRR domain of ER-LIKE1 (ERL1) (Arabidopsis thaliana, UniProt C0LGW6 24-580); assay: ITC
T3 sequence: T2 sequence 1

[14] = target: T3, ERL1^LRR, extracellular LRR domain of …; assay: pull-down
[15] = target: T4, ERL2^LRR, extracellular LRR domain of ERL2 (Arabidopsis thaliana, UniProt Q6XAT2 28-580); assay: pull-down
T4 sequence: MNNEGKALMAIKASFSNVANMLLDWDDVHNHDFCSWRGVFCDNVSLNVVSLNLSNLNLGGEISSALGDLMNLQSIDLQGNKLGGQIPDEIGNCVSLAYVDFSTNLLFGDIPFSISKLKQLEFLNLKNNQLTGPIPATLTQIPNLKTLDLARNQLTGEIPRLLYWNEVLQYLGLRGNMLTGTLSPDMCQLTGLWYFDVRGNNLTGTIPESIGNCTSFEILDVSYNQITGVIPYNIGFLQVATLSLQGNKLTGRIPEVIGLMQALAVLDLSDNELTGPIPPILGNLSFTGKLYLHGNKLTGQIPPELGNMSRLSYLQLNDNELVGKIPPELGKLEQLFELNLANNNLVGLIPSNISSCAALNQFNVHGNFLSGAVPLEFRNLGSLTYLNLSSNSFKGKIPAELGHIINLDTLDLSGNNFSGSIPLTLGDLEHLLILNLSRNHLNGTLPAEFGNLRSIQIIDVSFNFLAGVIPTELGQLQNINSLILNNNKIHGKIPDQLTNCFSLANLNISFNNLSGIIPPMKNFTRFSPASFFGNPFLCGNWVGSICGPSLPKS

[16] = target: T5, ER^LRR, extracellular LRR domain of ERECTA (ER) (Arabidopsis thaliana, UniProt Q42371 24-580); assay: pull-down
T5 sequence: T1 sequence 1

EPFL8: EPF family peptide, residues 46–99 (MGSEPPVCATKCRNCKPCLPYLFDIRGAHDDDDDSEPYYPVKWICRCRDRVFEP)
interaction with ERL1^LRR in the absence of TMM^LRR (ERL1^LRR [1]): interacted

EPFL4: EPF family growth regulatory peptide, residues 59–109 (PGSSPPTCRSKCGKCQPCKPVHVPIQPGLSMPLEYYPEAWRCKCGNKLFMP)
interaction with ER^LRR alone in gel filtration (ER^LRR [2]): interacted strongly | interaction with ERL1^LRR alone in gel filtration (ERL1^LRR [3]): interacted strongly | interaction with ERL1^LRR in pull-down (ERL1^LRR [4]): interacted strongly | interaction with ERL2^LRR in pull-down (ERL2^LRR [5]): interacted strongly | interaction with ER^LRR in pull-down (ER^LRR [6]): interacted strongly | interaction with ERL2^LRR alone in gel filtration (ERL2^LRR [7]): interacted strongly

EPFL9: EPF family peptide, residues 58–102, promotes stomatal development (IGSTAPTCTYNECRGCRYKCRAEQVPVEGNDPINSAYHYRCVCHR)
interaction with ERL1^LRR–TMM^LRR in gel filtration (comigration) (ERL1^LRR–TMM^LRR complex [8]): much more EPFL9 was shifted to a higher-molecular-weight species and comigrated with the complex | interaction with ERL1^LRR alone in gel filtration (ERL1^LRR [3]): weak interaction | competition: amount of ERL1^LRR–TMM^LRR pulled down by EPF2 or EPF1 (ERL1^LRR–TMM^LRR complex [9]): gradually decreased the amount | competition: amount of ER^LRR–TMM^LRR pulled down by EPF2 or EPF1 (ER^LRR–TMM^LRR complex [10]): gradually decreased the amount

IGSTAPTCTYNECRGCRYKCRAEQVPVEGNDPINSAYHYRCVCHR [EPFL9 (STOMAGEN) peptide, residues 58–102]
binding result (ER^LRR–TMM^LRR complex [11]): binds | Kd (ERL1^LRR–TMM^LRR complex [12]): 4 µM | fold lower affinity than for ERL1^LRR–TMM^LRR [13]: ~10 fold

B1: EPFL6 (CHALLAH, CHAL) peptide, residues 106–156 (peptide)
chain: LGSSPPRCSSKCGRCTPCKPVHVPVPPGTPVTAEYYPEAWRCKCGNKLYMP
binding result (ERL1^LRR–TMM^LRR complex [12]): binds | binding result [14]: binds | binding result [15]: binds | binding result [16]: binds
